Reference: ChEMBL document CHEMBL1145449, “Isolation, structures, and structure - cytotoxic activity relationships of withanolides and physalins from Physalis angulata” (J Nat Prod, 2007)
In brackets after ≈: the same amount, converted by molar mass.

How the values were obtained:
Assay type in all cases: functional, cell-based
[1] = system: A549; assay: Antitumor activity against human A549 cells
Procedure, shortened: (§1)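 SRB growth assay. Stock cultures grown in T-25 flasks in RPMI-1640 with […], 0.25% sodium bicarbonate, 10% FBS and 100 µg/mL kanamycin. Freshly trypsinized cells seeded at 1500-7500 per well, compounds added from DMSO-diluted stock, 3 days culture. Attached cells fixed with cold 50% TCA, stained with 0.4% SRB, bound dye solubilized, absorbance read at 562 nm. EC50 = concentration reducing growth 50%, mean of at least three independent determinations.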

[2] = system: KB; assay: Antitumor activity against human KB cells; procedure, shortened: as §1
[3] = system: A-431; assay: Antitumor activity against human A431 cells; procedure, shortened: as §1
[4] = system: PC-3; assay: Antitumor activity against human PC3 cells; procedure, shortened: as §1
[5] = system: HCT-8; assay: Antitumor activity against human HCT8 cells; procedure, shortened: as §1
[6] = Antitumor activity against human KB-VIN cells; settings: KBVIN; procedure, shortened: as §1
[7] = system: ZR-75-1; assay: Antitumor activity against human ZR751 cells; procedure, shortened: as §1
[8] = system: LNCaP; assay: Antitumor activity against human LNCAP cells; procedure, shortened: as §1
[9] = system: 1A9; assay: Antitumor activity against human 1A9 cells; procedure, shortened: as §1
[10] = system: HCT-116; assay: Antitumor activity against human HCT116 cells; procedure, shortened: as §1
[11] = system: DU-145; assay: Antitumor activity against human DU145 cells; procedure, shortened: as §1

Compound | EC50 [1] | EC50 [2] | EC50 [3] | EC50 [4] | EC50 [5] | EC50 [6] | EC50 [7] | EC50 [8] | EC50 [9] | EC50 [10] | EC50 [11]
C[C@]12C(=O)C=CCC1=CC[C@@H]1[C@@H]2CC[C@]2(O)C(=O)O[C@@]3(C)[C@H]4C[C@]5(C)[C@@H](CO[C@@]16O[C@@]32[C@H]5C6=O)C(=O)O4 [PHYSALIN B] | 5.9 µg/mL (≈ 11.6 µM) | 3 µg/mL (≈ 5.88 µM) | 1.8 µg/mL (≈ 3.53 µM) | 0.9 µg/mL (≈ 1.76 µM) | 1.5 µg/mL (≈ 2.94 µM) | 1.3 µg/mL (≈ 2.55 µM) | 2.6 µg/mL (≈ 5.09 µM) | 5.3 µg/mL (≈ 10.4 µM) | – | – | –
C[C@@]12C[C@H]3OC(=O)[C@@H]1CO[C@@]14O[C@]5([C@H]2C1=O)[C@@](O)(CC[C@H]1[C@H]4C[C@@H](O)[C@@]2(O)CC=CC(=O)[C@]12C)C(=O)O[C@@]35C [PHYSALIN D] | 1.6 µg/mL (≈ 2.94 µM) | 1.2 µg/mL (≈ 2.2 µM) | 1.4 µg/mL (≈ 2.57 µM) | 1.6 µg/mL (≈ 2.94 µM) | 1.2 µg/mL (≈ 2.2 µM) | 7 µg/mL (≈ 12.9 µM) | 0.4 µg/mL (≈ 0.735 µM) | 1.3 µg/mL (≈ 2.39 µM) | – | – | –
C[C@@]12C[C@H]3OC(=O)[C@@H]1CO[C@]14O[C@]5([C@H]2C1=O)[C@@](O)(CC[C@H]1[C@H]4C[C@H]2O[C@]24CC=CC(=O)[C@]14C)C(=O)O[C@@]35C [PHYSALIN F] | 1.3 µg/mL (≈ 2.47 µM) | 0.9 µg/mL (≈ 1.71 µM) | 1.1 µg/mL (≈ 2.09 µM) | 1.1 µg/mL (≈ 2.09 µM) | 1 µg/mL (≈ 1.9 µM) | 1.9 µg/mL (≈ 3.61 µM) | 0.3 µg/mL (≈ 0.57 µM) | 1 µg/mL (≈ 1.9 µM) | – | – | –
C[C@@]12C[C@H]3OC(=O)[C@@H]1CO[C@@]14O[C@]5(C2C1=O)[C@@](O)(CC[C@H]1[C@H]4C[C@@H]2O[C@@]24CC=CC(=O)[C@]14C)C(=O)O[C@@]35C [PHYSALIN J] | – | – | 17 µg/mL (≈ 32.3 µM) | – | – | – | – | – | – | – | –
CO[C@@H]1CC(=O)[C@]2(C)[C@H]3CC[C@@]4(O)C(=O)O[C@@]5(C)[C@H]6C[C@@]7(C)C8C(=O)[C@@](OC[C@H]7C(=O)O6)(O[C@]845)[C@@H]3C[C@H]3O[C@]32C1 [PHYSALIN U] | 16.3 µg/mL (≈ 29.2 µM) | 11.9 µg/mL (≈ 21.3 µM) | 13.4 µg/mL (≈ 24 µM) | 18.1 µg/mL (≈ 32.4 µM) | 11.1 µg/mL (≈ 19.9 µM) | 20 µg/mL (≈ 35.8 µM) | 8.2 µg/mL (≈ 14.7 µM) | 15.9 µg/mL (≈ 28.5 µM) | – | – | –
CO[C@@H]1CC(=O)[C@@]2(C)[C@@H](CC[C@@H]3[C@@H]2CC[C@@]2(O)C(=O)O[C@@]4(C)[C@H]5C[C@@]6(C)C7C(=O)[C@@]3(OC[C@H]6C(=O)O5)O[C@]724)C1 [PHYSALIN W] | – | – | – | – | – | – | – | – | 9.2 µg/mL (≈ 16.9 µM) | – | –
CC1=C(C)C(=O)OC([C@](C)(O)[C@]2(O)C[C@H](O)[C@@]3(O)[C@@H]4C[C@H]5O[C@]56[C@@H](O)C=CC(=O)[C@]6(C)[C@H]4CC[C@@]32C)C1 (stereo partly specified) [WITHANGULATIN B] | – | – | – | – | – | – | – | 0.2 µg/mL (≈ 0.386 µM) | 0.2 µg/mL (≈ 0.386 µM) | 0.4 µg/mL (≈ 0.771 µM) | 1.3 µg/mL (≈ 2.51 µM)
CO[C@H]1C[C@@](O)([C@@](C)(O)C2CC(C)=C(C)C(=O)O2)[C@@]2(C)CC[C@H]3[C@@H](C[C@H]4O[C@]45[C@@H](O)CCC(=O)[C@]35C)[C@]12O (stereo partly specified) [WITHANGULATIN C] | – | – | – | – | – | – | – | 13.9 µg/mL (≈ 26 µM) | 6.5 µg/mL (≈ 12.2 µM) | 11.4 µg/mL (≈ 21.3 µM) | –
CC1=C(C)C(=O)OC([C@](C)(O)[C@]2(O)[C@@H](O)C[C@@]3(O)[C@@H]4C[C@@H](O)[C@@]5(O)[C@@H](O)C=CC(=O)[C@]5(C)[C@H]4CC[C@]23C)C1 (stereo partly specified) [WITHANGULATIN G] | – | – | – | – | – | – | – | 13.4 µg/mL (≈ 25 µM) | 18.8 µg/mL (≈ 35 µM) | – | –
CO[C@H]1CC(=O)[C@]2(C)[C@H]3CC[C@]4(C)[C@](O)([C@@](C)(O)C5CC(C)=C(C)C(=O)O5)[C@@H](O)C[C@@]4(O)[C@@H]3C[C@H]3O[C@]32C1 (stereo partly specified) [WITHANGULATIN H] | – | – | – | – | – | – | – | 9.6 µg/mL (≈ 18 µM) | 3.7 µg/mL (≈ 6.92 µM) | 9.2 µg/mL (≈ 17.2 µM) | –
